Results from different studies.
Compare with care: the assays were run in different laboratories.
Target: Casein kinase I isoform gamma-3 (CSNK1G3, Homo sapiens, UniProt Q9Y6M4)

effect on | action | method | tested at | quantity | value | Structure (SMILES)
binding | – | – | 1 µM | remaining binding | 100% | Cc1ccc(NC(=O)c2ccnc(C(F)(F)F)c2)cc1-c1cc(OCCO)nc(N2CCOCC2)c1
enzyme activity | inhibitor | – | 1 µM | inhibition | 0% | CO[C@@H]1[C@H](N(C)C(=O)c2ccccc2)C[C@H]2O[C@]1(C)n1c3ccccc3c3c4c(c5c6ccccc6n2c5c31)C(=O)NC4
cell-free assay | – | – | 0.1 µM | remaining signal | 100% | C1=C/COCc2cc(ccc2OCCN2CCCC2)Nc2nccc(n2)-c2cccc(c2)COC/1
binding | – | – | 1 µM | remaining binding | 100% | COc1ccc2[nH]c3c4[nH]c5ccc(OC)cc5c4c4c(c3c2c1)C(=O)NC4=O
binding | – | competition with immobilised ligand | 0.5 µM | remaining binding | 85% | CCCCC(=O)Nc1ccc(-c2ccc3ncn(CCC)c(=O)c3c2)cn1
enzyme activity | inhibitor | – | 1 µM | inhibition | 0% | C=CC(=O)N1CCC([C@@H]2CCNc3c(C(N)=O)c(-c4ccc(Oc5ccccc5)cc4)nn32)CC1
enzyme activity | inhibitor | – | 0.1 µM | inhibition | -4.11% | Cc1cc(O)c(-c2ccc([C@@H](C)CN(C)C)cc2)c2c1[nH]c(=O)c1sccc12
thermal stability | – | DSF | 30 µM | ΔTm | 3.3 °C | N#Cc1ccc2nc(Nc3ccc(N4CCOCC4)c(Cl)c3)[nH]c2c1
